# Experiment: Toxicity liver stage against HepG2, at 10uM
# Format: cell-based
# Set-up: test concentration 10 uM, cell line HepG2-A16-CD81EGFP
# Conditions: human, HepG2-A16-CD81EGFP cells; read-out: INHIBITION
# Procedure, shortened: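 Uninfected HepG2-A16-CD81EGFP cells, 3 × 10^3 per well, 1536-well, plated on prespotted compound at 10 μM final, parasite-free screening media added to match infected plates; puromycin 10 μM positive, DMSO 0.5% negative; run in parallel with 48 h PbLuc assay at 37 °C, 5% CO2; viability by CellTiter-Glo luminescence, normalized to controls.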
row,Compound,cytotoxicity at 10 µM [%]
1,COC(=O)[C@@H]1Cc2ncn(C)c2CN1S(=O)(=O)c1ccc(OC)cc1,-4.13
2,CC(C)C1SCC(=O)Nc2c1cnn2C(C)C (stereo not given),4
3,Cc1ccccc1-n1ncc2c(=O)n(CCN3CCCCC3)cnc21,-8.47
4,CCOC(=O)CN1C[C@@H]2OCCN(c3ncc(F)cn3)[C@@H]2C1,20.2
5,Cc1nc(CN2CCO[C@H]3CN(C(=O)c4cccn4C)C[C@H]32)cs1,-136
6,O=C(NCc1ccco1)[C@H]1C[C@H]2OCC[C@H]2N(S(=O)(=O)C2CC2)C1,-1.48
7,COCCC(=O)N1CCN(C)c2ncccc2C1,-8.28
8,Cn1cc(-c2cnc(N3CCCC3)nc2)cc1C(=O)O,-16.3
9,COCC(=O)N1CCC(c2cc(-c3ccc(OC)cc3)n[nH]2)C1 (stereo not given),-10.3
10,CS(=O)(=O)N1CCCC1c1cccc(Cc2ccccc2F)n1 (stereo not given),-13.2
11,Cc1cc(C(=O)Nc2ccc(OCCN3CCN(C)CC3)cc2)[nH]n1,-2.51
12,O=C(NCCNc1ncccn1)c1ccc(OCc2ccccc2)nc1,17
13,Cc1ccc(CN2CCC(CNC(=O)Cn3cncn3)CC2)cc1,1.22
14,CCN1CC(COC(=O)c2ccccc2Cl)CC1=O (stereo not given),-1.54
15,O=C(Nc1ccccc1F)N(CCO)CCOCC(F)(F)F,1.1
16,CC(C)=CCNC1CCCN(c2ccc(C)nn2)C1 (stereo not given),5.23
17,COCCN1CCN(CC(=O)N(C)Cc2ccccc2)CC1C (stereo not given),-144
18,Nc1nccnc1C(=O)N(Cc1ccco1)CC1CCCO1 (stereo not given),8.13
19,Cc1cccc(C)c1OCCCN1CCC(n2cncn2)CC1,-24.3
20,CNC(=O)NC(=O)CCSCc1cc(Cl)cc2cccnc12,-8.06
21,Cc1ccccc1CS(=O)(=O)CC(=O)N(C)Cc1ccccc1F,-0.969
22,N#Cc1ccc(N2CCN(c3nccs3)CC2)nc1,31
23,CCc1ncc(C(=O)NCCNC(=O)Cc2ccc(F)cc2)s1,-2.57

row,Compound,cytotoxicity at 10 µM [%]
1,Cc1noc(C)c1CN1CCn2cc(CN3CCOCC3)nc2C1,4.71
2,Cc1cc(C)cc(CN2CCN(C(=O)C3CCC3)[C@@H]3CS(=O)(=O)C[C@@H]32)c1,-1.38
3,Cc1cc(C)c2c(N(C)CC3COCCO3)ncnc2n1 (stereo not given),-133
4,CCSc1ncc(CN2CCN(c3nc(C)cnc3C)CC2)cn1,5.84
5,Cc1ncsc1CCN(C)C(=O)CCc1nc2cccnc2n1C,-149
6,COc1nccc(N2CC[C@@H](N3CCC(O)CC3)[C@H](O)C2)c1C#N,-152
7,CCCOCCCNc1nccc(-c2cn(C)nc2C)n1,-10.5
8,COc1ccc(CN2CCC3(CC(Nc4ccncn4)C3)C2)c(OC)c1 (stereo not given),2.43
9,Cc1ccc(NC(=O)C2CSCN2C(=O)c2cnsn2)c(C)c1 (stereo not given),-0.955
10,Cc1noc(C)c1C(=O)N1CCCC1c1c(C)nn(C)c1C (stereo not given),-5.68
11,CC(C)CCCNC(=O)Nc1ccc(C(N)=O)c(Cl)c1,4.69
12,CC(NC(=O)NCc1ccccc1Cl)c1ccccn1 (stereo not given),-11.1
13,O=C(CCCOc1cccc(F)c1)N1CCCC(n2cncn2)C1 (stereo not given),-13.2
14,O=C(NCCCn1cccn1)NCC(c1ccco1)N1CCCC1 (stereo not given),-13.3
15,CCn1c(C)nnc1CN(C)C1CCN(CCS(=O)(=O)CC)C1 (stereo not given),-1.17
16,Cc1noc(C2CCCN(C(=O)c3cc(Cl)ccc3F)C2)n1 (stereo not given),2.66
17,CCOCC1c2c(cnn2C)CCN1C(=O)c1ccncn1 (stereo not given),-141
18,O=S(=O)(C1CC1)N1CCC[C@]2(C[C@@H](Oc3ccccn3)CO2)C1,-144
19,O=C(Nc1ccccc1)C1CN(Cc2ccco2)CC12CCOCC2 (stereo not given),-3.2
20,CCN(CC)c1ncnc2c1CCN(C(=O)Cc1ccccn1)CC2,3.13
21,Cc1cccc(CN2CCO[C@H]3[C@H](Oc4ccccn4)CC[C@@H]32)n1,-4.65
22,c1cncc(CN2CC[C@@H]3O[C@H](COCCN4CCCC4)CC[C@@H]32)c1,-156

# From ChEMBL document CHEMBL4513216, “Probing the Open Global Health Chemical Diversity Library for Multistage-Active Starting Points for Next-Generation Antimalarials” (ACS Infect Dis, 2020)
